In BindingDB's records for PubMed 35700596 (2022):

Each molecule was assayed against T1, Nuclear factor of activated T-cells, cytoplasmic 1 (Homo sapiens, UniProt O95644) (assay: Inhibition of NFATC activity in HEK293T cells preincubated for 2 hrs followed by ionomycin/phorbol 12-myristate 13-acetate stimulation and measured after 4 hrs by luciferase reporter assay).
T1 sequence (O95644 whole entry): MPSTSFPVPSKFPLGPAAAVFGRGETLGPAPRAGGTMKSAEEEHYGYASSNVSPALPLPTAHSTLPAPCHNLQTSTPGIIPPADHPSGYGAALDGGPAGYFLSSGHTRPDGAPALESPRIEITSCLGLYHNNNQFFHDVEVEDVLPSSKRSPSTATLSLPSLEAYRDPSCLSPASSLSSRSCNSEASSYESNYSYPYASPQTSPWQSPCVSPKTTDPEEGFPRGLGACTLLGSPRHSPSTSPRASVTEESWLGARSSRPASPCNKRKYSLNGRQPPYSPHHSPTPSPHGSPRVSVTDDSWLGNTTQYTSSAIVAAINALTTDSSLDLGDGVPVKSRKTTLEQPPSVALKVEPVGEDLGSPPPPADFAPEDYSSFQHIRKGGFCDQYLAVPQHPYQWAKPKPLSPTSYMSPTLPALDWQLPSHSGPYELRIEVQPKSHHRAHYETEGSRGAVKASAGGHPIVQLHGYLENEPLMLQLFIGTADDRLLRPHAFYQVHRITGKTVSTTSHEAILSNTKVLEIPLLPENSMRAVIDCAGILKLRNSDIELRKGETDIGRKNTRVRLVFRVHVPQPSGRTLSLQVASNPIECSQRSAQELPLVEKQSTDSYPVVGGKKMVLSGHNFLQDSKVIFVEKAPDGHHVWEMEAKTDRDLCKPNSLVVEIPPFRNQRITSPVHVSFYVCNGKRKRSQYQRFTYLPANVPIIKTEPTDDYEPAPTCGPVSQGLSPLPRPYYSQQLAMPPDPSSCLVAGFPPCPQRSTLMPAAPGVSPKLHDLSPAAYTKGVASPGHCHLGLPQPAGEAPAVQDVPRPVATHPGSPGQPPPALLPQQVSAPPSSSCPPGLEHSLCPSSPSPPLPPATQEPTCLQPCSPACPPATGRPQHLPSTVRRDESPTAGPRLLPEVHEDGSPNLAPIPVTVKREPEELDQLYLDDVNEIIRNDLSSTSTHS
Method in brief: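 HEK 293T cells (7.5 × 10⁴/well) co-transfected by CaCl₂ method with 100 ng 3xNFAT-luc and 1 ng pRLnull as transfection control. At 24 h, compound added for 2 h, then stimulated with 1 µM ionomycin, PMA and CaCl₂ for 4 h (20 ng/ml PMA and 2 mM CaCl₂ per figure legend). Luciferase read from crude extracts, relative to stimulated no-compound control (100%). Single doses 50 and 5 μM; dose-response 0.1–50 μM. IC50 by nonlinear regression; 3 experiments in triplicate.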

IC50	Structure (SMILES)
11.6 µM	CS(=O)(=O)NCc1cccc(NC(=O)c2ccc3[nH]ccc3c2)c1
18.7 µM	CS(=O)(=O)NCc1cccc(NC(=O)c2csc3ccccc23)c1
4.5 µM	Cc1ccc(C(=O)NCC(=O)Nc2cc(S(=O)(=O)Nc3ccc(Cl)cc3)ccc2Cl)s1
